ChEMBL document CHEMBL1128448, “Synthesis and antifungal activity of new azole derivatives containing an N-acylmorpholine ring” (1995)
In brackets after ≈: the same amount, converted by molar mass.

Assays:
Type in all cases: functional
Mus musculus [1] = test: In vivo evaluation of % survival rate after peroral administration on 5th day at dose 10 mg/kg; settings: route oral
Rattus norvegicus [2] = test: In vivo evaluation of antifungal activity against vaginal candidosis in rat at dose 0.5 mg/kg on 10th day
In short: (§1)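 Female Wistar rats, 10 per group, received estradiol 25 mg/kg sc on day -5. On day 0 they were infected intravaginally with C. albicans by sterile swab. Infection was confirmed on day 3 by culturing the swab in TSB and then on Sabouraud agar. Oral dosing was once daily on days 3, 4 and 5; controls got vehicle only. Vaginal swabs taken on days 10 and 15 were cultured and read the next day.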

Candida tropicalis [3] = test: In vitro evaluation of minimum inhibitory concentration against Candida tropicalis 2.11; settings: Candida tropicalis; read-out: MIC
In short: (§2)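 Stocks are 800 μg/mL in 50% ethanol. Each plate gets 10 μL of inoculum at 10^5 cfu/mL. Incubation at 25 °C, 48 h for yeasts and 120 h for dermatophytes and molds. Organisms are ATCC strains or clinical isolates.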

Mus musculus [4] = test: In vivo evaluation of % survival rate after peroral administration on 5th day at dose 20 mg/kg; settings: route oral
Mus musculus [5] = test: In vivo evaluation of % survival rate after peroral administration on 7th day at dose 20 mg/kg; settings: route oral
Mus musculus [6] = test: In vivo evaluation of % survival rate after peroral administration on 3rd day at dose 5 mg/kg; settings: route oral
Mus sp. [7] = test: In vivo evaluation of % survival rate after peroral administration on 9th day at dose 2.5 mg/kg; settings: Mus sp., po
Kluyveromyces marxianus [8] = test: In vitro evaluation of minimum inhibitory concentration against Candida pseudotropicalis 13; settings: Kluyveromyces marxianus; read-out: MIC; in short: as §2
Mus musculus [9] = test: In vivo evaluation of % survival rate after peroral administration on 7th day at dose 10 mg/kg; settings: route oral
Rattus norvegicus [10] = test: In vivo evaluation of antifungal activity against vaginal candidosis in rat at dose 0.5 mg/kg on 15th day; in short: as §1
Candida albicans [11] = test: Evaluation of In vitro antifungal activity against Candida albicans 76 by broth macro dilution method
In short: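 Yeast MIC and MFC by broth macrodilution per NCCLS M27-P in RPMI-1640 buffered with 0.165 M MOPS. Fluconazole in sterile water, other drugs in DMSO. C. parapsilosis ATCC 22019 is the reference strain in each run. MIC is the lowest concentration with turbidity ≤ the 80% inhibition standard. For MFC, 0.04 mL from clear tubes is plated on Sabouraud agar; MFC is the lowest concentration giving ≤1 colony.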

Mus musculus [12] = test: In vivo evaluation of % survival rate after peroral administration on 7th day at dose 5 mg/kg; settings: route oral
Mus musculus [13] = test: In vivo evaluation of % survival rate after peroral administration on 3rd day at dose 20 mg/kg; settings: route oral
Rattus norvegicus [14] = test: In vivo evaluation of antifungal activity in against vaginal candidosis in rat at dose 0.25 mg/kg on 10th day
In short: (§3)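 Groups of 10 female Wistar rats given estradiol 25 mg/kg sc on day -5, infected intravaginally with C. albicans by sterile swab on day 0; infection confirmed on day 3 by swab culture (TSB, then Sabouraud agar). Oral dosing once daily on days 3, 4, 5; vehicle controls. Vaginal swabs cultured on days 10 and 15; read-out % cured (culture-negative).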

Rhodotorula mucilaginosa [15] = test: In vitro evaluation of minimum inhibitory concentration against Rhodotorula rubra 16; settings: Rhodotorula mucilaginosa; read-out: MIC; in short: as §2
Mus musculus [16] = test: In vivo evaluation of % survival rate after peroral administration on 9th day at dose 20 mg/kg; settings: route oral
Mus sp. [17] = test: In vivo evaluation of % survival rate after peroral administration on 9th day at dose 0.5 mg/kg; settings: Mus sp., po
Candida albicans [18] = test: […] Evaluation of minimum inhibitory concentration against Candida albicans 406; in short: as §2
Mus musculus [19] = test: In vivo evaluation of % survival rate after peroral administration on 9th day at dose 10 mg/kg; settings: route oral
Mus musculus [20] = test: In vivo evaluation of % survival rate after peroral administration on 5th day at dose 5 mg/kg; settings: route oral
Mus sp. [21] = test: In vivo evaluation of % survival rate after peroral administration on 5th day at dose 2.5 mg/kg; settings: Mus sp., po
Mus musculus [22] = test: In vivo evaluation of % survival rate after peroral administration on 9th day at dose 5 mg/kg; settings: route oral
Mus sp. [23] = test: In vivo evaluation of % survival rate after peroral administration on 7th day at dose 2.5 mg/kg; settings: Mus sp., po
Mus sp. [24] = test: In vivo evaluation of % survival rate after peroral administration on 3rd day at dose 2.5 mg/kg; settings: Mus sp., po
Nakaseomyces glabratus [25] = test: In vitro evaluation of minimum inhibitory concentration against Torulopsis glabrata 78; settings: Nakaseomyces glabratus; read-out: MIC; in short: as §2
Candida albicans [26] = test: […] Evaluation of minimum inhibitory concentration against Candida albicans 60; in short: as §2
Mus musculus [27] = test: In vivo evaluation of % survival rate after peroral administration on 3rd day at dose 10 mg/kg; settings: route oral
Candida tropicalis [28] = test: In vivo Evaluation of minimum inhibitory concentration against Candida tropicalis 2.11; in short: as §2
Rattus norvegicus [29] = test: In vivo evaluation of antifungal activity against vaginal candidosis in rat at dose 0.1 mg/kg on 10th day
In short: (§4)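 Groups of 10 female Wistar rats given estradiol 25 mg/kg sc on day -5, then vaginally inoculated with C. albicans on day 0. Infection is confirmed by culture of day-3 swabs. Compound is dosed orally once daily on days 3–5; controls get vehicle. Cure is scored by culture of vaginal swabs taken on days 10 and 15.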

Rattus norvegicus [30] = test: In vivo evaluation of antifungal activity against vaginal candidosis in rat at dose 0.1 mg/kg on 15th day; in short: as §4
Rhodotorula mucilaginosa [31] = test: In vivo Evaluation of minimum inhibitory concentration against Rhodotorula rubra 16; settings: in the assay text read “In vitro” for “In vivo”; in short: as §2
Kluyveromyces marxianus [32] = test: In vivo Evaluation of minimum inhibitory concentration against Candida pseudotropicalis 13; settings: Kluyveromyces marxianus; read-out: MIC; in short: as §2
Candida albicans [33] = test: In vivo evaluation of minimum inhibitory concentration against Candida albicans 406
In short: (§5)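 Broth macrodilution MIC following NCCLS M27-P, in RPMI-1640 buffered with 0.165 M MOPS. Fluconazole was dissolved in water and other drugs in DMSO. C. parapsilosis ATCC 22019 served as the reference strain in every run. MIC was the lowest concentration giving turbidity at or below the 80% inhibition standard.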

Candida albicans [34] = test: In vivo evaluation of minimum inhibitory concentration against Candida albicans 60; in short: as §5
Rattus norvegicus [35] = test: In vivo evaluation of antifungal activity against vaginal candidosis in rat at dose 0.25 mg/kg on 10th day; in short: as §3
Nakaseomyces glabratus [36] = test: In vivo Evaluation of minimum inhibitory concentration against Torulopsis glabrata 78; settings: in the assay text read “In vitro” for “In vivo”; in short: as §2

## OC(Cn1cncn1)(Cn1cncn1)c1ccc(F)cc1F [FLUCONAZOLE]
Mus musculus [1]
  survival at 10 mg/kg: 100%
Rattus norvegicus [2]
  Cure rate: 20%
Candida tropicalis [3]
  MIC: 80 µg/mL (≈ 261 µM)
Mus musculus [4]
  survival at 20 mg/kg: 100%
Mus musculus [5]
  survival at 20 mg/kg: 98%
Mus musculus [6]
  survival at 5 mg/kg: 100%
Mus sp. [7]
  survival at 2.5 mg/kg: 70%
Kluyveromyces marxianus [8]
  MIC: 80 µg/mL (≈ 261 µM)
Mus musculus [9]
  survival at 10 mg/kg: 80%
Rattus norvegicus [10]
  Cure rate: 20%
Candida albicans [11]
  MFC: > 64 µg/mL
  MIC: 0.25 µg/mL (≈ 0.816 µM)
Mus musculus [12]
  survival at 5 mg/kg: 90%
Mus musculus [13]
  survival at 20 mg/kg: 100%
Rattus norvegicus [14]
  Cure rate: 10%
Rhodotorula mucilaginosa [15]
  MIC: > 80 µg/mL
Mus musculus [16]
  survival at 20 mg/kg: 75%
Mus sp. [17]
  survival at 0.5 mg/kg: 10%
Candida albicans [18]
  MIC: 2.5 µg/mL (≈ 8.16 µM)
Mus musculus [19]
  survival at 10 mg/kg: 60%
Mus musculus [20]
  survival at 5 mg/kg: 100%
Mus sp. [21]
  survival at 2.5 mg/kg: 100%
Mus musculus [22]
  survival at 5 mg/kg: 40%
Mus sp. [23]
  survival at 2.5 mg/kg: 95%
Mus sp. [24]
  survival at 2.5 mg/kg: 100%
Nakaseomyces glabratus [25]
  MIC: > 80 µg/mL
Candida albicans [26]
  MIC: 2.5 µg/mL (≈ 8.16 µM)
Mus musculus [27]
  survival at 10 mg/kg: 100%

## C[C@H]1N(C(=O)c2ccc(C(F)(F)F)cc2)C[C@H](O)O[C@@]1(Cn1cncn1)c1ccc(F)cc1F (stereo in doubt; (-)-39a)
Candida tropicalis [28]
  MIC: 40 µg/mL (≈ 82.9 µM)
Rattus norvegicus [29]
  Cure rate: 30%
Rattus norvegicus [30]
  Cure rate: 50%
Candida albicans [11]
  MFC: > 64 µg/mL
  MIC: 1 µg/mL (≈ 2.07 µM)
Rhodotorula mucilaginosa [31]
  MIC: > 80 µg/mL
Kluyveromyces marxianus [32]
  MIC: 20 µg/mL (≈ 41.5 µM)
Mus sp. [17]
  survival at 0.5 mg/kg: 40%
Candida albicans [33]
  MIC: 1.25 µg/mL (≈ 2.59 µM)
Candida albicans [34]
  MIC: 2.5 µg/mL (≈ 5.18 µM)
Rattus norvegicus [35]
  Cure rate: 95%
Nakaseomyces glabratus [36]
  MIC: > 80 µg/mL
